The source of these data is ChEMBL document CHEMBL3826891, “Cupriphilic compounds to aid in proteasome inhibition” (Bioorg Med Chem Lett, 2016).

Molecules are shown by their SMILES. Activity calls are given as the source filed them. No cut-off for these calls is given here.

Assay [1] deals with T1, Proteasome Macropain subunit MB1 (Homo sapiens) (UniProt P28074).
T1 sequence (whole entry): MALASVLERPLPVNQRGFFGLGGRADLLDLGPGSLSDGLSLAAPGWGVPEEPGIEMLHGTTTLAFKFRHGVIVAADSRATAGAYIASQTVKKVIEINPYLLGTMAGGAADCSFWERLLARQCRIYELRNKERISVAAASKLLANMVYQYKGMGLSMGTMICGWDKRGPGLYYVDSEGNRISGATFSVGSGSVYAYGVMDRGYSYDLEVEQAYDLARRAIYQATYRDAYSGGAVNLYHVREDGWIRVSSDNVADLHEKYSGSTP
Briefly: Inhibition of chymotrypsin like activity of 20S proteasome (unknown origin) using suc-leu-leu-val-tyr-AMC as substrate at 10 uM after 40 mins in presence of 1 uM copper by fluorescence assay. The gist of the method: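 Compound in DMSO, final DMSO below 2%, at 10 µM. Premixed with 1 µM copper chloride in 50 mM Tris pH 7.6 for 40 min with gentle shaking to allow chelation. 20S proteasome and suc-Leu-Leu-Val-Tyr-AMC were then added and incubated 2 h at 37 °C. Substrate cleavage rate was read as fluorescence at 340 nm excitation and 460 nm emission.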

Assay [2] has as its target T1, Proteasome Macropain subunit MB1 (Homo sapiens). Put plainly: Inhibition of chymotrypsin like activity of 20S proteasome (unknown origin) using suc-leu-leu-val-tyr-AMC as substrate at 10 uM after 40 mins in presence of nickel by fluorescence assay. The method, boiled down: (§1)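 To test metal selectivity, the chloride of nickel, calcium, iron or zinc replaced copper and was premixed with compound for 40 min with shaking in 50 mM Tris pH 7.6. 20S proteasome and suc-LLVY-AMC were then added and incubated 2 h at 37 °C. Cleavage was read by fluorescence at 340 nm excitation and 460 nm emission.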

The target is the same in assay [3]. Put plainly: Inhibition of chymotrypsin like activity of 20S proteasome (unknown origin) using suc-leu-leu-val-tyr-AMC as substrate at 10 uM after 40 mins in presence of iron by fluorescence assay. The gist of the method: as §1
Assay [4] shares this target. Briefly: Inhibition of chymotrypsin like activity of 20S proteasome (unknown origin) using suc-leu-leu-val-tyr-AMC as substrate at 10 uM after 40 mins in presence of calcium by fluorescence assay. The method, boiled down:
as §1

The target is the same in assay [5]. Briefly: Inhibition of chymotrypsin like activity of 20S proteasome (unknown origin) using suc-leu-leu-val-tyr-AMC as substrate at 10 uM after 40 mins in presence of copper by fluorescence assay.
Assay [6] concerns the target T2, Proteasome Macropain subunit MB1 (Homo sapiens, UniProt P28074).
T2 sequence (P28074 whole entry): T1 sequence (whole entry)
Put plainly: Inhibition of chymotrypsin like activity of 20S proteasome (unknown origin) using suc-leu-leu-val-tyr-AMC as substrate after 40 mins in presence of 100 nM copper by fluorescence assay. The method, boiled down:
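Dose-response format in which compound concentration was varied with copper chloride fixed at 100 nM. Compound and copper were pre-equilibrated 40 min with gentle shaking in 50 mM Tris pH 7.6, final DMSO below 2%. 20S proteasome and suc-LLVY-AMC were added and run 2 h at 37 °C. AMC fluorescence was read at 340/460 nm, and IC50 was taken from the curve.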

The inhibition is the percentage by which the read-out fell short of the control. As usually defined, the IC50 is the concentration at which inhibition is half-maximal.

In the case of `O=C(O)c1ccc(O)c(O)c1`, the inhibition in assay [1] was more than 80%. The inhibition entry in assay [2], in assay [3], in assay [4] and in assay [5] was “Active” throughout.

In the case of `O=C1c2c(O)cc(O)cc2OCC1c1ccc(O)cc1` (stereo unspecified), the inhibition in assay [1] was more than 80%. Besides, the inhibition entry in assay [2], in assay [3], in assay [4] and in assay [5] was “Active” each time.

As to `OCc1cc(O)c(CO)nn1`, the inhibition in assay [1] is more than 80%. Moreover, the inhibition entry in assay [2], in assay [3], in assay [4] and in assay [5] was “Active” in each case.

On to `O=c1oc2c(cc1O)oc(=O)c1cc(O)c(O)c(O)c12`, for which, in assay [1], the inhibition was more than 80%. In addition, the inhibition entry in assay [2], in assay [3], in assay [4] and in assay [5] was “Active” in each case.

For the compound `O=C1COc2c1ccc(O)c2O`, the inhibition in assay [1] was more than 80%. The IC50 in assay [6] turned out to be 3 µM. For the same compound, the inhibition entry in assay [2], in assay [3], in assay [4] and in assay [5] was “Active” throughout.

As to `NC(=O)SCC(=O)Nc1ccccc1C(=O)O`, in assay [1], the inhibition was more than 80%. For the same compound, the inhibition entry in assay [2], in assay [3], in assay [4] and in assay [5] was “Active” in each case.

For `CCN(CC)C(=S)SSC(=S)N(CC)CC`, the inhibition in assay [1] is 92%. Besides, the inhibition entry in assay [2], in assay [3], in assay [4] and in assay [5] was “Active” each time.
